Key:
Assay type in all cases: ADME, organism-based
Plasma [1] = assay: Tmax in Sprague-Dawley rat plasma at 5 mg/kg, iv by liquid scintillation counting; set-up: dose 5 mg/kg, route intravenous; conditions: in vivo
Outline: (§1)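 Male Sprague-Dawley rats, single i.v. bolus of [14C]drug. Blood by cardiac puncture from three noncannulated rats killed at each time from 0.25 to 168 h; plasma separated from an aliquot. Radioactivity by liquid scintillation counting. Parameters come from a composite profile of mean values, taking 1 g as equal to 1 ml.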

[2] = Volume of distribution at steady state in human whole blood at 100 uCi, iv by liquid scintillation counting; conditions: in vivo
Outline: (§2)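 Healthy adult men (n = 9), single i.v. infusion of [14C]drug over 100 min at 1 mg/min. 100 mg/100 μCi was planned; the mean actually given was 88.3 mg and 95 μCi. Heparinized samples drawn from 0 h through day 10 and at follow-up. Total radioactivity in plasma or whole blood counted by liquid scintillation and expressed as mg equivalents. Noncompartmental analysis, given as mean (%CV).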

Plasma [3] = assay: Volume of distribution at steady state in Sprague-Dawley rat plasma at 5 mg/kg, iv by liquid scintillation counting; set-up: dose 5 mg/kg, route intravenous; conditions: in vivo; outline: as §1
[4] = Drug level in bile-duct cannulated Sprague-Dawley rat assessed as radioactive drug recovery in bile at 5 mg/kg, iv after 168 hrs by liquid scintillation counting; set-up: dose 5 mg/kg, route intravenous; conditions: in vivo
Outline: (§3)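 Male Sprague-Dawley rats, single i.v. bolus of [14C]drug. Five bile duct-cannulated rats: bile collected at 0-4, 4-8 and 8-24 h, then every 24 h to 168 h. Three noncannulated rats were killed at 168 h. Urine and feces collected over set intervals; carcass and cage washings taken at sacrifice. Liquid scintillation counting, expressed as percent of dose.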

Plasma [5] = assay: Tmax in human plasma at 100 uCi, iv by liquid scintillation counting; conditions: in vivo
Outline: (§4)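 Nine healthy men, single i.v. infusion of [14C]drug (planned 100 mg/100 μCi, mean delivered 95 μCi) over 100 min. Heparinized blood sampled from 0 to 18 h, then daily through day 10, plus follow-up. Total radioactivity in plasma and whole blood by liquid scintillation counting, reported as mg equivalents. Noncompartmental analysis; values are means (%CV).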

[6] = Drug level in human assessed as radioactive drug recovery in urine at 100 uCi, iv after 216 hrs by liquid scintillation counting; conditions: in vivo
Outline: (§5)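 Nine healthy men given a single i.v. infusion of [14C]drug. Urine collected predose, at 0-2, 2-4, 4-8 and 8-24 h, then every 24 h to day 10. Feces collected predose and every 24 h to day 10. Radioactivity measured by liquid scintillation counting and totalled as cumulative percent of dose through 216 h.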

Plasma [7] = assay: Cmax in Sprague-Dawley rat plasma at 5 mg/kg, iv by liquid scintillation counting; set-up: dose 5 mg/kg, route intravenous; conditions: in vivo; outline: as §1
Plasma [8] = assay: Half life in human plasma at 100 uCi, iv by liquid scintillation counting; outline: as §4
Plasma [9] = assay: Mean residence time in human plasma at 100 uCi, iv by liquid scintillation counting; conditions: in vivo; outline: as §4
[10] = Half life in Sprague-Dawley rat whole blood at 5 mg/kg, iv by liquid scintillation counting; set-up: dose 5 mg/kg, route intravenous; conditions: in vivo; outline: as §1
[11] = Tmax in human whole blood at 100 uCi, iv by liquid scintillation counting; conditions: in vivo; outline: as §4
[12] = Drug level in human assessed as radioactive drug recovery in feces at 100 uCi, iv after 216 hrs by liquid scintillation counting; conditions: in vivo; outline: as §5
[13] = Drug level in noncannulated Sprague-Dawley rat assessed as radioactive drug recovery in feces at 5 mg/kg, iv after 168 hrs by liquid scintillation counting; set-up: dose 5 mg/kg, route intravenous; conditions: in vivo; outline: as §3
[14] = Half life in human whole blood at 100 uCi, iv by liquid scintillation counting; outline: as §4
Plasma [15] = assay: Half life in Sprague-Dawley rat plasma at 5 mg/kg, iv by liquid scintillation counting; set-up: dose 5 mg/kg, route intravenous; conditions: in vivo; outline: as §1
Plasma [16] = assay: Clearance in human plasma at 100 uCi, iv by liquid scintillation counting; conditions: in vivo; outline: as §4
[17] = Mean residence time in human whole blood at 100 uCi, iv by liquid scintillation counting; conditions: in vivo; outline: as §4
[18] = Drug level in noncannulated Sprague-Dawley rat assessed as radioactive drug recovery in carcass at 5 mg/kg, iv after 168 hrs by liquid scintillation counting; set-up: dose 5 mg/kg, route intravenous; conditions: in vivo; outline: as §3
[19] = Volume of distribution at steady state in Sprague-Dawley rat whole blood at 5 mg/kg, iv by liquid scintillation counting; set-up: dose 5 mg/kg, route intravenous; conditions: in vivo
Outline: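 Male Sprague-Dawley rats, single i.v. bolus of [14C]drug, 5 mg/kg. Blood by cardiac puncture from three non-cannulated rats killed at each time from 0.25 to 168 h. Radioactivity counted by liquid scintillation. Noncompartmental parameters taken from a composite profile of mean values per time point, assuming 1 g blood equals 1 ml.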

[20] = Tmax in Sprague-Dawley rat whole blood at 5 mg/kg, iv by liquid scintillation counting; set-up: dose 5 mg/kg, route intravenous; conditions: in vivo; outline: as §1
[21] = Drug level in human assessed as radioactive drug recovery in feces at 100 uCi, iv within 216 hrs by liquid scintillation counting; conditions: in vivo; outline: as §5
Plasma [22] = assay: Cmax in human plasma at 100 uCi, iv by liquid scintillation counting; set-up: route intravenous; conditions: in vivo; outline: as §4
[23] = Drug level in bile-duct cannulated Sprague-Dawley rat assessed as radioactive drug recovery in feces at 5 mg/kg, iv after 168 hrs by liquid scintillation counting; set-up: dose 5 mg/kg, route intravenous; conditions: in vivo; outline: as §3
[24] = Drug level in bile-duct cannulated Sprague-Dawley rat assessed as radioactive drug recovery in carcass at 5 mg/kg, iv after 168 hrs by liquid scintillation counting; set-up: dose 5 mg/kg, route intravenous; conditions: in vivo; outline: as §3
[25] = Cmax in human whole blood at 100 uCi, iv by liquid scintillation counting; set-up: route intravenous; conditions: in vivo; outline: as §4
[26] = Cmax in Sprague-Dawley rat whole blood at 5 mg/kg, iv by liquid scintillation counting; set-up: dose 5 mg/kg, route intravenous; conditions: in vivo; outline: as §1
[27] = Clearance in human whole blood at 100 uCi, iv by liquid scintillation counting; conditions: in vivo; outline: as §4
Plasma [28] = assay: Volume of distribution at steady state in human plasma at 100 uCi, iv by liquid scintillation counting; conditions: in vivo; outline: as §2

Compound: CCCCCOc1ccc(-c2ccc(-c3ccc([14C](=O)N[C@H]4C[C@@H](O)[C@@H](O)NC(=O)[C@@H]5[C@@H](O)[C@@H](C)CN5C(=O)[C@H]([C@H](C)O)NC(=O)[C@H]([C@H](O)[C@@H](O)c5ccc(O)cc5)NC(=O)[C@@H]5C[C@@H](O)CN5C(=O)[C@H]([C@H](C)O)NC4=O)cc3)cc2)cc1 [[14C]-ANIDULAFUNGIN]
- Tmax (Plasma [1]): 0.25 h
- Vdss [2]: 61.6 L
- Vdss (Plasma [3]): 1.056 L/kg
- Drug uptake [4]: 33.9%
- Tmax (Plasma [5]): 1.78 h
- Drug uptake [6]: 0.56%
- Cmax (Plasma [7]): 6.84 ugequiv/ml
- t1/2 (Plasma [8]): 119 h
- MRT (Plasma [9]): 162 h
- t1/2 [10]: 52.1 h
- Tmax [11]: 1.75 h
- Drug uptake [12]: 29.5%
- Drug uptake [13]: 77.1%
- t1/2 [14]: 139 h
- t1/2 (Plasma [15]): 52.9 h
- CL (Plasma [16]): 0.356 L/h
- MRT [17]: 174 h
- Drug uptake [18]: 23.1%
- Vdss [19]: 0.696 L/kg
- Tmax [20]: 0.25 h
- Drug uptake [21]: 10%
- Cmax (Plasma [22]): 3020 ng/mL
- Drug uptake [23]: 17.1%
- Drug uptake [24]: 40.4%
- Cmax [25]: 3380 ng/mL
- Cmax [26]: 11.5 ugequiv/ml
- CL [27]: 0.356 L/h
- Vdss (Plasma [28]): 57.6 L
